Most compounds without a hit are left out; they make up all but 1.8% or so of the library.
Dynein transport – dynein cargo transport inhibition. 3617.4 mouse cells, GR-EGFP nuclear translocation imaging; test concentration mostly 20 µM; stimulated with dexamethasone, 1 µM; active compounds read low. z-score, hits read low. 220,000 compounds, 0.47% hits;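 active = plate z-score of nuclear minus cytoplasmic receptor signal below a set negative limit, without overly bright fluorescence or cell loss, cut at about -3.5 in these data, passing the limit was not always enough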;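 also: z-score of nuclear minus cytoplasmic ring GR-EGFP intensity difference per well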
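Buffer or medium: tetracycline-free induction medium containing charcoal-stripped FBS / Reagent: dexamethasone agonist, 1.0 µM final, for 30 min / Technique: automated 10x imaging of fixed Hoechst-stained cells / Times: induction 48 h, compound 1 h, agonist 30 min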
Autophagy HCS – alters autophagy in cells; MEF GFP-LC3 puncta imaging; test concentration mostly 10 µM; calls only at 10 µM (by protocol); 190,000 compounds, 0.98% hits;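 active = percentage of spot-positive cells more than 3 SD above its plate mean, without a fluorescence outlier flag or 80% toxicity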
zVAD death inh – L929 zVAD cell death inhibition | L929 zVAD necroptosis rescue, ATP luminescence, 24 h; with zVAD 60 µM | viability rescue, % at 10 µM | 220,000 compounds, 0.38% hits | AID 1377;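 active = activation, scaled between plate controls, above about 75%, limit read from the data; inactive = activation under that limit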
TNF death inh – TNF-alpha cell death inhibition in Jurkat FADD-/- cells; Jurkat FADD-/- TNF necroptosis rescue, ATP luminescence, 24 h; 0 = TNF only, 100 = no-TNF cells; activation (protection from cell death), % at 10 µM; 220,000 compounds, 0.068% hits; AID 463075;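 active = activation, meaning protection from cell death, of at least 50% relative to plate controls; inactive = activation below 50%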;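 also: necroptosis triggered by 40 ng/mL TNF-alpha added together with compound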
Mdm2 ligase inh – inhibitors of human Mdm2 E3 ubiquitin ligase; Q00987; cell-based MDM2 ubiquitination luciferase reporter, 2 h; 0 = plate control, 100 = twice control, blank-subtracted; signal enhancement, % at 5 µM; 210,000 compounds, 0.11% hits;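 active = signal enhancement of 30% or more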;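 also: luminescence tracks abundance of the self-degrading MDM2-luciferase fusion protein; higher signal means inhibition of MDM2 E3 ligase activity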
Target sequence (Q00987 whole entry, looked up, the tested form may be a part): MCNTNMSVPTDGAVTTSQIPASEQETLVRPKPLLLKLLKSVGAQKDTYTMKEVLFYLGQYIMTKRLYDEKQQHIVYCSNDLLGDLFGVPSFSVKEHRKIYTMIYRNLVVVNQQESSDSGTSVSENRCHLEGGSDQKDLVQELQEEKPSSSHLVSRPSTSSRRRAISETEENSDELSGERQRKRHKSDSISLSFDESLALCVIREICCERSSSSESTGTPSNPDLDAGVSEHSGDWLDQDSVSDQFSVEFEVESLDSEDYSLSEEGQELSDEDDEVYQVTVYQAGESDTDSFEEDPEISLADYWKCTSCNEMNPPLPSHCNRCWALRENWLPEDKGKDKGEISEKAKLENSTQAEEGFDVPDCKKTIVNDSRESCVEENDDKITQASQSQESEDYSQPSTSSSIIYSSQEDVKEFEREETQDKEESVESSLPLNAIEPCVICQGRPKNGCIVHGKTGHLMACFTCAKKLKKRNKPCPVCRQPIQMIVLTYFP
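System: stable MDM2–luciferase fusion reporter cells / Input: 2000 cells seeded into each well / Schedule: 4 h settle plus 2 h compound, 37 °C / Compound: single-point 5 µM / Buffer or medium: cells held in DMEM / Benchmarks: control and blank well means / Evaluation: percent signal gain over controls, blank-subtracted / Measured by: luciferase luminescence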
A number is an active result; – = inactive; · = no result shown; + = active, no number.

SMILES | Dynein transport | Autophagy HCS | zVAD death inh | TNF death inh | Mdm2 ligase inh
O=C1/C(=C/c2cccnc2)CCC/C1=C\c1cccnc1 | – | – | – | – | 36.0
CCCS(=O)(=O)N1CCN=C1SCc1cccc(C)c1 | – | – | – | – | –
COC(CN(C(=O)CCl)C(C(=O)NC1CCCCC1)c1ccccc1C)OC (stereo unspecified) | – | – | – | – | –
O=C(c1ccccc1)C(CCC(CN1CCOCC1)C(=O)c1ccccc1)CN1CCOCC1 (stereo unspecified) | -6.06 | – | – | – | –
COC(=O)C/C=C/[C@@H](C)[C@@H](/C=N/OCC[C@@H]1C=C[C@H](OC(C)=O)[C@@H](COC(C)=O)O1)NS(=O)(=O)c1ccc(C)cc1 | – | + | – | – | ·
COc1ccc(C(=O)N2CCN(Cc3nc(CC4CC4)no3)CC2)cc1 | – | – | – | – | –
Cc1ccccc1C(=O)c1cccn1CC(=O)NCCN1CCN(c2cccc(C)c2C)CC1 | – | + | – | – | –
COc1cccc(-c2[nH]nc3c2C(c2ccsc2)C(C#N)=C(N)O3)c1 (stereo unspecified) | – | – | – | – | 31.5
CCOc1ccc(S(=O)(=O)Nc2cc(OC)ccc2OC)cc1 | – | + | – | – | –
CCCCOc1ccc(C(=O)C(CN2CCOCC2)c2ccccc2)cc1 (stereo unspecified) | – | + | – | – | –
CCn1c(-c2c(Cl)c(C)nn2C)n[nH]c1=S | – | – | – | – | –
COc1cccc(CNC23CC4CC(CC(C4)C2)C3)c1OCc1ccccc1 | – | + | – | – | –
CCn1c(SCC(=O)NC(C)C)nnc1-c1cccs1 | – | + | – | – | –
C(=N\Nc1ncnc2ccccc12)/c1ccccc1 | – | + | – | – | –
O=C(C[n+]1cn(C(F)F)c2ccccc21)c1ccc(OC(F)F)cc1 | – | – | – | – | –
O=C1CN(C(=O)CSc2nc3ccccc3c(=O)n2CCCN2CCOCC2)c2ccccc2N1 | – | · | – | – | –
O=C1/C(=C\c2ccco2)CCC/C1=C\c1ccco1 | – | – | – | – | –
CN(C)S(=O)(=O)c1ccc2c(c1)c(=O)c(C(=O)N1CCOCC1)cn2C | – | · | – | – | –
CCOc1ccc(S(=O)(=O)Nc2ccccc2C(=O)NCC2CCCO2)cc1 (stereo unspecified) | – | – | – | – | –
CC1(C)Cc2c(sc3c2c(=O)n(-c2cccc(Cl)c2)c(=O)n3CC(N)=O)CO1 | – | · | – | – | –
Nc1ccc(C(=O)N/N=C\C=C\c2ccc([N+](=O)[O-])cc2)cc1 | – | + | – | – | –
Cc1cc(N(CCO)CCO)ccc1N=Nc1cc(F)ccc1F | – | – | – | – | –
CCOc1ccccc1NS(=O)(=O)c1cn(C)nc1C | – | – | – | – | –
CCOC(=O)C1CCCN(C(=O)c2cn(C)c3ccc(S(=O)(=O)N(C)C)cc3c2=O)C1 (stereo unspecified) | – | + | – | – | –
CC(=O)OC(C(=O)NCCN1CCOCC1)c1c(F)cccc1F (stereo unspecified) | – | – | – | – | –
SMILES | Dynein transport | Autophagy HCS | zVAD death inh | TNF death inh | Mdm2 ligase inh
COc1ccc(C(=O)c2sc3nc(-c4ccccc4)ccc3c2N)cc1 | – | + | – | – | –
CC(C)CCn1c(=O)c2ccccc2n2c(CN3CCOCC3)nnc12 | – | – | – | – | –
CCCn1c(=NC(=O)c2c(-c3c(F)cccc3Cl)noc2C)c(C(=O)OCC)cc2c(=O)n3ccccc3nc21 | – | + | – | – | –
Cc1ccccc1NS(=O)(=O)c1ccc(OCC(=O)NCc2cccnc2)cc1 | – | + | – | – | –
Cc1cc(NC(=O)COc2ccccc2)n(-c2ccccc2)n1 | – | – | – | – | –
O=C(CCC1CCCCC1)Nc1ccccc1C(=O)N1CCOCC1 | – | – | – | – | –
CC(C)(C)SCCNC(=O)c1ccc(Cl)c([N+](=O)[O-])c1 | – | – | – | – | –
O=S(=O)(c1cnc(Cl)c(Cl)c1)N1CCc2ccccc21 | -4.32 | · | – | – | –
CCOC(=O)/C(C#N)=C/C=C1\C=Cc2ccccc2N1CC | – | – | – | – | –
COc1ccc(S(=O)(=O)NCC2CCCN(C(=O)c3sccc3C)C2)cc1 (stereo unspecified) | – | + | – | – | –
CCCCNc1cc(C)nc(NCc2ccccc2)n1 | – | + | – | – | –
O=C1C2C3C=CC(C3)C2C(=O)N1CCN1CCN(Cc2ccc([N+](=O)[O-])cc2)CC1 (stereo unspecified) | – | – | – | – | –
Cc1ccc(C)c(N2CCN(CCCNC(=O)Cn3cccc3C(=O)c3ccccc3C)CC2)c1 | – | + | – | – | –
O=C(Cn1cncn1)N/N=C/c1cccnc1 | – | · | – | – | –
N#C/C(=C\c1cn(-c2ccccc2)nc1-c1cc2ccccc2o1)c1nc2ccccc2[nH]1 | – | + | – | – | –
O=C(Nc1ccccc1F)c1ccc(OCc2ccccc2)cc1 | – | + | – | – | –
O=C1NN(c2ccc(Cl)c(Cl)c2)C(=O)/C1=C/c1cccc(OC(=O)c2cccs2)c1 | -3.78 | – | – | – | –
Clc1ccc(C[n+]2csc3ccccc32)cc1 | – | + | – | – | –
CCOc1ccc(CC(=O)NNC(=O)/C=C/C(=O)O)cc1 | – | · | – | – | –
CCOCC(=O)Nc1ccc(OCc2ccccc2)cc1 | – | + | – | – | –
O=C(c1ccc(Cl)c(Cl)c1)c1cnc(Nc2ccccc2)s1 | – | – | – | – | –
CCN(CC)c1ccc(/C=C(\C#N)c2nc(-c3cccs3)c(NC(C)=O)s2)cc1 | – | + | – | – | –
O=C(OCC(=O)N1CCN(C(=O)c2ccco2)CC1)c1cn(-c2ccccc2)nc1-c1ccccc1 | – | – | 79.2 | – | –
COc1ccc(CCNC(=O)COc2nncc3ccccc23)cc1 | – | – | – | – | –
Nc1ccc(Nc2ccccc2N)cc1 | – | – | – | – | –
SMILES | Dynein transport | Autophagy HCS | zVAD death inh | TNF death inh | Mdm2 ligase inh
OCCNc1nc(-c2ccccc2)c2cc(Cl)ccc2n1 | – | + | – | – | –
CC1=C(c2ccccc2)C(=S)NC(C)(C)C1 | – | · | – | – | –
COc1ccc(/C(C)=N/NC(=S)Nc2cc(C)ccc2C)cc1 | – | – | – | – | –
CCC(=O)Nc1cc(C(=O)O)ccc1Sc1ccc(C)cc1 | – | – | – | – | –
CC(C)OP(=O)(CCP(=O)(OC(C)C)OC(C)C)OC(C)C | – | · | – | – | –
Cc1c(NC(=O)c2cccnc2C(=O)O)cccc1C(=O)O | – | – | – | – | –
Cc1ccc(C(=O)N(CC#N)CC#N)cc1C | – | – | – | – | –
CCOC(=O)C1=C(Nc2ccc(Cl)cc2)OCC1=O | – | · | – | – | –
